Data: ChEMBL document CHEMBL3792365, “Dioxol and dihydrodioxin analogs of 2- and 3-phenylacetonitriles as potent anti-cancer agents with nanomolar activity against a variety of human cancer cells” (2016)

Assays:
Type in all cases: functional
[1] = Growth inhibition of human RPMI8226 cells at 10 uM after 48 hrs by sulforhodamine B assay; details: RPMI-8226, 48 h, values are per cent of control
NCI-H522 = assay: Growth inhibition of human NCI-H522 cells after 48 hrs by sulforhodamine B assay; details: NCI-H522, 48 h
In short: (§1)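 Five-dose concentration series run across a panel of 60 human tumour cell lines. GI50 is taken as the drug concentration giving a 50% reduction in net protein increase relative to untreated control cells.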

[2] = Growth inhibition of human RXF393 cells at 10 uM after 48 hrs by sulforhodamine B assay; details: RXF 393, 48 h, values are per cent of control
[3] = Growth inhibition of human HCT116 cells after 48 hrs by sulforhodamine B assay; details: HCT-116, 48 h
In short: (§2)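 Five-dose testing against a 60-line human tumor cell panel. GI50 is the drug concentration giving a 50% reduction in net protein increase relative to untreated control cells.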

[4] = Growth inhibition of human UACC62 cells after 48 hrs by sulforhodamine B assay; details: UACC-62, 48 h
In short: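 Five-dose testing across the 60-line human tumour cell panel. GI50 is the drug concentration that gives a 50% reduction in net protein increase relative to control cells.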

SK-MEL-2 = assay: Growth inhibition of human SK-MEL-2 cells after 48 hrs by sulforhodamine B assay; details: SK-MEL-2, 48 h; in short: as §1
[5] = Growth inhibition of human OVCAR3 cells after 48 hrs by sulforhodamine B assay; details: OVCAR-3, 48 h; in short: as §1
[6] = Growth inhibition of human HCT15 cells at 10 uM after 48 hrs by sulforhodamine B assay; details: HCT-15, 48 h, values are per cent of control
U-251 = assay: Growth inhibition of human U251 cells after 48 hrs by sulforhodamine B assay; details: U-251, 48 h; in short: as §1
786-0 = assay: Growth inhibition of human 786-0 cells at 10 uM after 48 hrs by sulforhodamine B assay; details: 786-0, 48 h, values are per cent of control
[7] = Growth inhibition of human HL-60(TB) cells after 48 hrs by sulforhodamine B assay; details: HL-60, 48 h
In short: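 Five-dose study across the 60-cell human tumour panel. GI50 is the drug concentration giving a 50% reduction in net protein increase relative to control cells.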

[8] = Growth inhibition of human SF539 cells after 48 hrs by sulforhodamine B assay; details: SF-539, 48 h; in short: as §1
[9] = Growth inhibition of human UACC257 cells at 10 uM after 48 hrs by sulforhodamine B assay; details: UACC-257, 48 h, values are per cent of control
MCF7 = assay: Growth inhibition of human MCF7 cells at 10 uM after 48 hrs by sulforhodamine B assay; details: MCF7, 48 h, values are per cent of control
[10] = Growth inhibition of human PC3 cells at 10 uM after 48 hrs by sulforhodamine B assay; details: PC-3, 48 h, values are per cent of control
SK-MEL-28 = assay: Growth inhibition of human SK-MEL-28 cells after 48 hrs by sulforhodamine B assay; details: SK-MEL-28, 48 h; in short: as §1
CCRF-CEM [11] = assay: Growth inhibition of human CCRF-CEM cells after 48 hrs by sulforhodamine B assay; in short: as §2
[12] = Growth inhibition of human OVCAR8 cells at 10 uM after 48 hrs by sulforhodamine B assay; details: OVCAR-8, 48 h, values are per cent of control
MDA-MB-231 = assay: Growth inhibition of human MDA-MB-231 cells after 48 hrs by sulforhodamine B assay; details: MDA-MB-231, 48 h; in short: as §2
A549 = assay: Growth inhibition of human A549/ATCC cells after 48 hrs by sulforhodamine B assay; details: A549, 48 h; in short: as §2
Malme-3M = assay: Growth inhibition of human MALME-3M cells at 10 uM after 48 hrs by sulforhodamine B assay; details: values are per cent of control
M14 = assay: Growth inhibition of human M14 cells after 48 hrs by sulforhodamine B assay; details: M14, 48 h; in short: as §2
SK-MEL-5 [13] = assay: Growth inhibition of human SK-MEL-5 cells at 10 uM after 48 hrs by sulforhodamine B assay; details: SK-MEL-5, 48 h, values are per cent of control
SK-MEL-5 [14] = assay: Growth inhibition of human SK-MEL-5 cells after 48 hrs by sulforhodamine B assay; details: SK-MEL-5, 48 h; in short: as §1
[15] = Growth inhibition of human NCI-ADR-RES cells at 10 uM after 48 hrs by sulforhodamine B assay; details: values are per cent of control
[16] = Growth inhibition of human MOLT4 cells at 10 uM after 48 hrs by sulforhodamine B assay; details: MOLT-4, 48 h, values are per cent of control
SR = assay: Growth inhibition of human SR cells at 10 uM after 48 hrs by sulforhodamine B assay; details: values are per cent of control
[17] = Growth inhibition of human SKOV3 cells after 48 hrs by sulforhodamine B assay; details: SK-OV-3, 48 h; in short: as §1
[18] = Growth inhibition of human NCI-ADR-RES cells after 48 hrs by sulforhodamine B assay; in short: as §1
MDA-MB-435 = assay: Growth inhibition of human MDA-MB-435 cells after 48 hrs by sulforhodamine B assay; details: MDA-MB-435, 48 h; in short: as §2
[19] = Growth inhibition of human PC3 cells after 48 hrs by sulforhodamine B assay; details: PC-3, 48 h; in short: as §1
[20] = Growth inhibition of human HOP92 cells after 48 hrs by sulforhodamine B assay; details: HOP-92, 48 h; in short: as §2
[21] = Growth inhibition of human IGROV1 cells after 48 hrs by sulforhodamine B assay; details: IGROV-1, 48 h; in short: as §2
ACHN = assay: Growth inhibition of human ACHN cells at 10 uM after 48 hrs by sulforhodamine B assay; details: values are per cent of control
[22] = Growth inhibition of human SKOV3 cells at 10 uM after 48 hrs by sulforhodamine B assay; details: SK-OV-3, 48 h, values are per cent of control
[23] = Growth inhibition of human HCC2998 cells after 48 hrs by sulforhodamine B assay; details: HCC 2998, 48 h; in short: as §2
CCRF-CEM [24] = assay: Growth inhibition of human CCRF-CEM cells at 10 uM after 48 hrs by sulforhodamine B assay; details: values are per cent of control
[25] = Growth inhibition of human HOP92 cells at 10 uM after 48 hrs by sulforhodamine B assay; details: HOP-92, 48 h, values are per cent of control
[26] = Growth inhibition of human OVCAR3 cells at 10 uM after 48 hrs by sulforhodamine B assay; details: OVCAR-3, 48 h, values are per cent of control
[27] = Growth inhibition of human COLO205 cells after 48 hrs by sulforhodamine B assay; details: COLO 205, 48 h; in short: as §2
[28] = Growth inhibition of human HL-60(TB) cells at 10 uM after 48 hrs by sulforhodamine B assay; details: HL-60, 48 h, values are per cent of control
[29] = Growth inhibition of human SF295 cells after 48 hrs by sulforhodamine B assay; details: SF-295, 48 h; in short: as §1
[30] = Growth inhibition of human SNB75 cells after 48 hrs by sulforhodamine B assay; details: SNB-75, 48 h; in short: as §1

SMILES: COc1ccc(/C=C(\C#N)c2ccc3c(c2)OCO3)cc1
- growth, % of control at 10 µM [1]: 18.9%
- GI50 (NCI-H522): 40 nM
- growth, % of control at 10 µM [2]: 23.3%
- GI50 [3]: 220 nM
- GI50 [4]: 590 nM
- GI50 (SK-MEL-2): 210 nM
- GI50 [5]: 270 nM
- growth, % of control at 10 µM [6]: 17.8%
- GI50 (U-251): 430 nM
- growth, % of control at 10 µM (786-0): 50.3%
- GI50 [7]: 240 nM
- GI50 [8]: 250 nM
- growth, % of control at 10 µM [9]: 23%
- growth, % of control at 10 µM (MCF7): 20.7%
- growth, % of control at 10 µM [10]: 21.2%
- GI50 (SK-MEL-28): 450 nM
- GI50 (CCRF-CEM [11]): 250 nM
- growth, % of control at 10 µM [12]: 26.7%
- GI50 (MDA-MB-231): 2110 nM
- GI50 (A549): 270 nM
- growth, % of control at 10 µM (Malme-3M): 24.3%
- GI50 (M14): 120 nM
- growth, % of control at 10 µM (SK-MEL-5 [13]): 16.4%
- GI50 (SK-MEL-5 [14]): 210 nM
- growth, % of control at 10 µM [15]: 11.6%
- growth, % of control at 10 µM [16]: 19.5%
- growth, % of control at 10 µM (SR): 11.8%
- GI50 [17]: 400 nM
- GI50 [18]: 80 nM
- GI50 (MDA-MB-435): 30 nM
- GI50 [19]: 320 nM
- GI50 [20]: 4220 nM
- GI50 [21]: 3600 nM
- growth, % of control at 10 µM (ACHN): 45.7%
- growth, % of control at 10 µM [22]: 28.8%
- GI50 [23]: 5260 nM
- growth, % of control at 10 µM (CCRF-CEM [24]): 21.6%
- growth, % of control at 10 µM [25]: 40.4%
- growth, % of control at 10 µM [26]: 4.9%
- GI50 [27]: 140 nM
- growth, % of control at 10 µM [28]: 0.1%
- GI50 [29]: 200 nM

SMILES: COc1cc(/C(C#N)=C/c2ccc3c(c2)OCCO3)cc(OC)c1OC
- growth, % of control at 10 µM [1]: 39.2%
- GI50 (NCI-H522): 50 nM
- growth, % of control at 10 µM [2]: 41.8%
- GI50 [3]: 30 nM
- GI50 [4]: 30 nM
- GI50 [5]: 40 nM
- growth, % of control at 10 µM [6]: 16.5%
- GI50 (U-251): 50 nM
- growth, % of control at 10 µM (786-0): 14.8%
- GI50 [7]: 40 nM
- GI50 [8]: 20 nM
- growth, % of control at 10 µM [9]: 76%
- growth, % of control at 10 µM (MCF7): 14.6%
- growth, % of control at 10 µM [10]: 26.5%
- GI50 (SK-MEL-28): 60 nM
- GI50 (CCRF-CEM [11]): 210 nM
- growth, % of control at 10 µM [12]: 10.4%
- GI50 (MDA-MB-231): 170 nM
- GI50 (A549): 60 nM
- growth, % of control at 10 µM (Malme-3M): 64.3%
- GI50 (M14): 30 nM
- growth, % of control at 10 µM (SK-MEL-5 [13]): -38%
- GI50 (SK-MEL-5 [14]): 30 nM
- growth, % of control at 10 µM [15]: 17%
- growth, % of control at 10 µM [16]: -14.3%
- growth, % of control at 10 µM (SR): -11%
- GI50 [17]: 40 nM
- GI50 [18]: 30 nM
- GI50 (MDA-MB-435): 20 nM
- GI50 [19]: 60 nM
- GI50 [20]: 120 nM
- GI50 [21]: 630 nM
- growth, % of control at 10 µM (ACHN): 34.4%
- growth, % of control at 10 µM [22]: 17.6%
- GI50 [23]: 140 nM
- growth, % of control at 10 µM (CCRF-CEM [24]): 0.4%
- growth, % of control at 10 µM [25]: -1.7%
- GI50 [27]: 120 nM
- growth, % of control at 10 µM [28]: -46.3%
- GI50 [30]: 30 nM
- GI50 [29]: 20 nM

SMILES: COc1ccc(/C=C(\C#N)c2ccc3c(c2)OCO3)c(OC)c1
- growth, % of control at 10 µM [1]: 58.1%
- GI50 (NCI-H522): 2580 nM
- growth, % of control at 10 µM [2]: 40.3%
- GI50 [3]: 2680 nM
- GI50 [4]: 2320 nM
- GI50 (SK-MEL-2): 720 nM
- GI50 [5]: 3100 nM
- growth, % of control at 10 µM [6]: 24.4%
- growth, % of control at 10 µM (786-0): 52.1%
- GI50 [7]: 1490 nM
- GI50 [8]: 1610 nM
- growth, % of control at 10 µM [9]: 44.7%
- growth, % of control at 10 µM [10]: 47%
- GI50 (SK-MEL-28): 4470 nM
- GI50 (CCRF-CEM [11]): 1560 nM
- growth, % of control at 10 µM [12]: 63.1%
- GI50 (MDA-MB-231): 3360 nM
- GI50 (A549): 2650 nM
- growth, % of control at 10 µM (Malme-3M): 49.3%
- GI50 (M14): 1320 nM
- growth, % of control at 10 µM (SK-MEL-5 [13]): 31.7%
- GI50 (SK-MEL-5 [14]): 2580 nM
- growth, % of control at 10 µM [15]: 20.3%
- growth, % of control at 10 µM [16]: 22.7%
- growth, % of control at 10 µM (SR): 15.5%
- GI50 [17]: 2750 nM
- GI50 [18]: 2410 nM
- GI50 (MDA-MB-435): 300 nM
- GI50 [19]: 3030 nM
- GI50 [20]: 7420 nM
- GI50 [21]: 8800 nM
- growth, % of control at 10 µM (ACHN): 59.1%
- growth, % of control at 10 µM [22]: 33.2%
- GI50 [23]: 11900 nM
- growth, % of control at 10 µM (CCRF-CEM [24]): 27%
- growth, % of control at 10 µM [26]: 15.3%
- GI50 [27]: 1590 nM
- growth, % of control at 10 µM [28]: 7.1%
- GI50 [29]: 1750 nM
